The results in this text go back to ChEMBL document CHEMBL5620424, “Design, synthesis and evaluation of novel 2-phenyl-3-(1H-pyrazol-4-yl)pyridine positive allosteric modulators for the M4 mAChR” (Eur J Med Chem, 2023).

Series [1] concerns the target T1, Muscarinic acetylcholine receptor M4 (Homo sapiens) (UniProt P08173).
T1 sequence (whole entry): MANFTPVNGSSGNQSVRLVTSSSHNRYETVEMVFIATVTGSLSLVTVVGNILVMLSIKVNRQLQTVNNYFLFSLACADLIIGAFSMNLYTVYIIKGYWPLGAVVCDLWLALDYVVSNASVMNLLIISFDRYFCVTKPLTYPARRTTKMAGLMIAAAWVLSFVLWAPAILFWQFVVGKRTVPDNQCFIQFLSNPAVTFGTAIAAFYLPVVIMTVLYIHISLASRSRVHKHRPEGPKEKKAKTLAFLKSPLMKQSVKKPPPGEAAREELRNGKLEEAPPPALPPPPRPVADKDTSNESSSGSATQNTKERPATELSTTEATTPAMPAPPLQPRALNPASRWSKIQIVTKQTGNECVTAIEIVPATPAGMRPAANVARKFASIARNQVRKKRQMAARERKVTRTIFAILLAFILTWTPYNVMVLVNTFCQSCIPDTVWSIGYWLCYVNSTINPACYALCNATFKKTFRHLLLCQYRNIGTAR
As to the kind of experiment: Positive allosteric modulation at Rluc-tagged human M4 mAChR expressed in Flp-In-CHO cells co-expressing eYFP-tagged beta-arrestin 2 assessed as efficacy of ACh-mediated beta-arrestin 2 recruitment (log tau B) incubated for 5 mins by luminometry. Type of series: cell-based. The settings on record: filed as positive allosteric modulator. The method in brief: (§1)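 FlpInCHO cells co-transfected with human M4-Rluc8 (20 ng/well) and β-arrestin-2-eYFP (80 ng/well) using PEI, assayed after 48 h. Coelenterazine h (5 μM) preincubated 5 min, then ACh plus modulator ranges for 5 min at 37 °C; BRET at 475/535 nm. Fit to simplified operational model with slope 1 and KB fixed from binding. 4–5 experiments in duplicate.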
A general note: Recruitment of arrestin is a read-out of receptor activation apart from second messengers.

Series [2] concerns the target T1, Muscarinic acetylcholine receptor M4 (Homo sapiens). As to the kind of experiment: Positive allosteric modulation at Rluc-tagged human M4 mAChR expressed in Flp-In-CHO cells co-expressing eYFP-tagged beta-arrestin 2 assessed as ACh-mediated beta-arrestin 2 recruitment co-operativity (log alpha beta) incubated for 5 mins by luminometry. Type of series: cell-based. Particulars: filed as positive allosteric modulator. The method in brief: as §1

Series [3] concerns the target T2, Muscarinic acetylcholine receptor M2 (Homo sapiens) (UniProt P08172).
T2 sequence (whole entry): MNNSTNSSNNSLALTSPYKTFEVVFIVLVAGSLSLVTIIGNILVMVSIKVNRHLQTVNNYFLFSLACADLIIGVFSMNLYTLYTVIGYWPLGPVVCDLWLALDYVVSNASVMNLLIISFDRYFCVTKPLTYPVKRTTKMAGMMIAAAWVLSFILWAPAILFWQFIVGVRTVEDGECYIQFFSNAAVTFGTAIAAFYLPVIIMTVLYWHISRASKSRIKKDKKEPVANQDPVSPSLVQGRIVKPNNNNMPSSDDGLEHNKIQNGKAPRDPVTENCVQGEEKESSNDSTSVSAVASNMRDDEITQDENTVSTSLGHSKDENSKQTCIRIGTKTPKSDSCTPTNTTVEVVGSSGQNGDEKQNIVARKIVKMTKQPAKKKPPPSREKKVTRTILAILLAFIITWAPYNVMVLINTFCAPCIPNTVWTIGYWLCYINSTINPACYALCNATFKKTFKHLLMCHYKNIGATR
As to the kind of experiment: Positive allosteric modulation at human M2 mAChR expressed in Flp-In-CHO cells at 10 uM incubated for 5 mins by […]. Type of series: cell-based. An outline of the steps: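 FlpInCHO cells stably expressing human M1–M5 mAChRs, serum-deprived in HBSS 4 h at 37 °C, then ACh (10 nM–10 μM) with or without modulator at 10 μM for 5 min at 37 °C. Cells lysed and frozen overnight. pERK1/2 measured by AlphaScreen SureFire Ultra, as % of response to 10% FBS.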

Series [4] addresses T3, Muscarinic acetylcholine receptor M1 (Homo sapiens) (UniProt P11229).
T3 sequence (whole entry): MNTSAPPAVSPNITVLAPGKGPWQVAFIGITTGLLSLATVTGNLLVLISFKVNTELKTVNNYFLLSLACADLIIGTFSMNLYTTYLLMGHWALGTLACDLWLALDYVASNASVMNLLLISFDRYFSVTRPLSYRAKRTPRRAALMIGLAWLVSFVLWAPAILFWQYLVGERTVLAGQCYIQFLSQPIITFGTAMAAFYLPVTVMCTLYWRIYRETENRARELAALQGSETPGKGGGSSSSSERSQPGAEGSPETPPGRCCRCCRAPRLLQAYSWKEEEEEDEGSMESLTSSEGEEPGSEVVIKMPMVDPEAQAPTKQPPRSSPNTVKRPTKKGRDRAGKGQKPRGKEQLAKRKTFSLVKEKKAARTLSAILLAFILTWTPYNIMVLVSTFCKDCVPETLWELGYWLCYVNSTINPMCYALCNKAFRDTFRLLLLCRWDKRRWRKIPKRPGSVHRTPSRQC
As to the kind of experiment: Positive allosteric modulation at human M1 mAChR expressed in Flp-In-CHO cells at 10 uM incubated for 5 mins by AlphaScreen SureFire Ultra pERK1/2 assay. (In general: In Alpha technology, singlet oxygen from a donor bead excites a nearby acceptor bead.)

In series [5] the target is T1, Muscarinic acetylcholine receptor M4 (Homo sapiens). As to the kind of experiment: Positive allosteric modulation at human M4 mAChR expressed in Flp-In-CHO cells co-expressing CAMYEL biosensor assessed as ACh-mediated cAMP signalling co-operativity (log alpha beta) incubated for 5 mins by BRET assay. Type of series: functional, cell-based. The settings on record: filed as positive allosteric modulator. The method in brief:
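CAMYEL-transfected FlpInCHO-hM4 cells (48 h post-transfection) given ACh and modulator concentration ranges in full interaction design, 5 min at 37 °C; BRET read with coelenterazine h. Fit to complete operational model of allosterism and agonism with ACh KA and modulator KB fixed from binding assays. Gives log τB and log αβ. 4–5 experiments in duplicate.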
Background: In BRET a luciferase serves as donor, and the signal depends on an acceptor being close.

The target is the same in series [6]. As to the kind of experiment: Positive allosteric modulation at human M4 mAChR expressed in Flp-In-CHO cells co-expressing CAMYEL biosensor assessed as change in ACh-mediated response incubated for 5 mins by BRET assay. Type of series: cell-based. Particulars: filed as positive allosteric modulator. The method in brief: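 FlpInCHO cells stably expressing human M4 mAChR, transiently transfected with CAMYEL cAMP BRET biosensor (60 ng/well, PEI), assayed 48 h later in HBSS pH 7.4. Full ACh concentration-response curve alone or with modulator at 1 or 10 μM, co-added with coelenterazine h (5 μM), 5 min, 37 °C. Three-parameter logistic fit; ACh curve values subtracted from ACh+modulator values. Δbaseline and ΔEmax given as % of maximal ACh response without modulator. 4 experiments in duplicate, SEM pooled.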

Series [7] is described as follows: Ratio of drug concentration in brain to plasma of naive C57BL/6J mouse at 10 mg/kg, ip. Particulars: read-out: BPR. Type of series: ADME, organism-based. The method in brief:
(§2)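 Male C57Bl/6J mice, naïve, 10–12 weeks old, dosed i.p. at 10 mg/kg in 10% DMSO, 1.1% Tween 80, 21.8 mM Tris. Blood by cardiac puncture under anaesthesia at 20 or 90 min (n = 2–3 per time point). Brain concentration corrected for compound in brain vasculature. Mean nM ± SEM reported; Kp = Cbrain/Cplasma, reported as a range.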

Series [8] is described as follows: Drug concentration in brain of naive C57BL/6J mouse at 10 mg/kg, ip measured after 90 mins. Type of series: ADME, organism-based. Particulars: read-out: Ct. An outline of the steps:
as §2

Series [9] in a line: Drug concentration in brain of naive C57BL/6J mouse at 10 mg/kg, ip measured after 20 to 30 mins. Type of series: ADME, organism-based. The settings on record: in vivo, time 20-30 min, read-out: Ct. An outline of the steps: as §2

Each structure is given as a SMILES string. Calls of active or inactive are those of the source. No cut-off for these calls is given here.

In the case of `Cc1ccc(-c2cnn(CC3CCCC3)c2)c(-c2ccc(N)c([N+](=O)[O-])c2)n1`, the log(activity) was 0.39 in series [1], 1.18 in series [2] and 1.91 in series [5]. Further, the outcome in [3] and in series [4] was inactive. Further, in series [6], the deltapEC50 stood at 1.27. Besides, in [7], the Kp was determined as 0.3. Further, in series [8], the concentration at 1.5 h is 373 nM. Further, in series [9], the concentration was 982 nM.
As to `Cc1ccc(-c2cnn(CC3CCCC3)c2)c(-c2ccc(F)c(F)c2)n1`, the results for the log(activity) in series [1], in series [2] and in [5] were 0.31, 1.55 and 2.65, respectively. The outcome in [3] and in [4] was inactive. In series [6], the deltapEC50 amounted to 0.76. The Kp in [7] was 1.6. Besides, the concentration at 1.5 h in series [8] is 255 nM. For the same molecule, the concentration in series [9] worked out at 2140 nM.
`Cc1ccc(-c2cnn(CC3CCCC3)c2)c(-c2ccc3c(c2)C(=O)N(C)C3)n1`: the log(activity) was found to be 0.99 in series [1], 1.94 in [2] and 2.34 in series [5]. The outcome in series [3] (filed as positive allosteric modulator) was Active. In series [4], the result was inactive. In series [6], the deltapEC50 worked out at 1.48. The Kp in series [7] was 0.1. Besides, in series [8], the concentration at 1.5 h amounted to 9 nM. Moreover, the concentration in series [9] was 481 nM.
